In PMC10376460 (European Journal of Endocrinology, 2023):
Values joined by “and” are separate entries in the source; they are usually repeats but may differ in a detail not shown here. Equal values may be shown once. “Also recorded” adds a separate entry of the source.

Columns and labels:
[1] = biological target: T1, human AKR1C3 (Homo sapiens, UniProt P42330); assay: Biochemical enzyme assay: coumberol formation from coumberone; conditions: read-out: IC50, inhibition of human AKR1C3 activity; coumberone 0.3 µmol/L (Km)
T1 sequence (P42330 1-323): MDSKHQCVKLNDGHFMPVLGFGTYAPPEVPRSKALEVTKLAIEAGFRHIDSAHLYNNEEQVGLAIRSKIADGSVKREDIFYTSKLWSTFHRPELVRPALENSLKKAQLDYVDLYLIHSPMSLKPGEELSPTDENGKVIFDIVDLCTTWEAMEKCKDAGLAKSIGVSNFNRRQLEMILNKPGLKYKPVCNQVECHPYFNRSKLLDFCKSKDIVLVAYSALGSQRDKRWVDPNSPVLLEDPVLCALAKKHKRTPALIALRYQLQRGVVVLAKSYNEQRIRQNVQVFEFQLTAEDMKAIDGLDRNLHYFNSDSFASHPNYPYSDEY

[2] = tested on: organic anion transporting polypeptide (OATP) 1B1/3 transporters; conditions: in vitro; cited from earlier work
[3] = tested on: AKR1C1; conditions: concentrations up to 10 µM; cited from earlier work
[4] = tested on: AKR1C4; conditions: concentrations up to 10 µM; cited from earlier work
[5] = tested on: postmenopausal women; assay: Safety assessments; type: in vivo, human
In short: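 Safety covered adverse event reports, vital signs, ECGs, hematology, serum chemistry including liver function tests (transaminases, alkaline phosphatase) and urinalysis. Total serum bilirubin was followed during and after dosing against an ULN of 1.23 mg/dL. Placebo recipients were pooled, with descriptive statistics.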

[6] = tested on: postmenopausal women; assay: Steroid assay; type: in vivo, human; conditions: 30 mg QD to 60 mg BID for 14 days
In short: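 Postmenopausal women received test compound QD or BID, or placebo, for 14 days with 5-day follow-up. A commercial validated multiplex LC-MS/MS kit quantified 17 serum steroids at 0-48 h after dosing on day −1, day 1 and day 14, plus predose samples. Fold change was the ratio to the last pre-dose value of the period. Values below LLOQ were excluded.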

[7] = Plasma pharmacokinetics, part A; type: in vivo, human
In short: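 Postmenopausal women, randomized, double-blind, placebo-controlled (7 active, 2 placebo per step). A single dose was given, then after a 14-28 day washout 3, 30 or 90 mg QD or 60 mg BID for 14 days. Plasma parent and metabolite M-7 were sampled predose to 336 h, plus periodic predose troughs. Noncompartmental parameters, accumulation and linearity indices were derived, and steady state was judged from mean Ctrough.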

[8] = Plasma pharmacokinetics, part B; type: in vivo, human; conditions: premenopausal women
In short: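 Premenopausal women received open-label oral test compound 60 mg QD or BID for 28 days. Plasma parent and metabolite M-7 concentrations were measured. Standard noncompartmental multiple-dose PK parameters were calculated from concentration-time data.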

[9] = tested on: premenopausal women; assay: Ovarian function assessment; type: in vivo, human; conditions: 60 mg QD or BID 28 d
In short: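 Open-label, intraindividual comparison in 18 premenopausal women: a pretreatment cycle, then oral test compound 60 mg QD or BID for 28 days. Assessments were transvaginal ultrasound (follicle diameter, endometrial thickness), Hoogland scoring of ovarian activity, and a bleeding pattern from daily self-rated maximum bleeding intensity. FSH and LH were sampled at 3- to 4-day visits, with extra visits on urinary E3G rises.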

[10] = tested on: AKR1C2; conditions: concentrations up to 10 µM; cited from earlier work
[11] = tested on: premenopausal women; assay: Steroid assay; type: in vivo, human
In short: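 Premenopausal women, pretreatment cycle versus 28-day treatment with 60 mg QD or BID. A validated multiplex LC-MS/MS kit measured 17 serum steroids at 3- to 4-day visits, E3G-triggered visits, first bleeding days and end of treatment. LH-peak-adjusted AUCs were taken from day −5 to +10 per cycle. Cycles were compared with 90% CI and Bonferroni–Holm-adjusted P values, and values below LLOQ were excluded.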

[12] = tested on: healthy premenopausal and postmenopausal women; assay: Eicosanoid; type: in vivo, human; conditions: systemic measurements
In short: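 Plasma from postmenopausal (part A) and premenopausal (part B) women on the test compound. Eicosanoids, including prostaglandins, and polyunsaturated fatty acids were measured together by a published LC-MS/MS method. Part B sampling was at 3- to 4-day visits.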

[13] = tested on: premenopausal women with endometriosis; conditions: phase 2 study; cited from earlier work
[14] = LH-peak-adjusted AUC, 60 mg once or twice daily 28 d
[15] = serum, LH-peak-adjusted (day −5 to +10), 60 mg once or twice daily 28 d
[16] = treatment vs pretreatment cycle, 60 mg once or twice daily 28 d

In the case of `CN(CCC(=O)O)C(=O)c1ccc2c(c1)CC[C@@H]1[C@@H]2CC[C@]2(C)C(c3cncc(F)c3)=CC[C@@H]12` [BAY1128688], the IC50 [1] is listed as 1.4 nM, the “inhibition of OATP 1B1/3 transporters” value [2] is listed as “inhibitor” and the “inhibition of AKR1C1” value [3] is listed as “no inhibition”. For the same molecule, the “inhibition of AKR1C4” value [4] was “no inhibition”, the “individual maximum increase in total serum bilirubin, fold ULN” value ([5]; 60 mg BID, day 13) was “around 1.2 fold ULN” and the “individual maximum increase in total serum bilirubin, fold ULN” value ([5]; 90 mg QD, day 6) was “around 2.3 fold ULN”. For the same molecule, the “overall safety and tolerability” value ([5]; 2 or 4 weeks of treatment, healthy female participants) was “safe and well tolerated”, the “increases in serum bilirubin, fold above the ULN” value ([5]; all participants except two) was “below 1.50 fold” and the “changes in liver enzymes (transaminases; alkaline phosphatase)” value ([5]; any of the participants, parts A and B) was “no concomitant changes”. For the same molecule, the “serum concentrations of androsterone” value [6] was “increased in a dose-dependent manner”, the “RAAUC (accumulation ratio)” value ([7]; 60 mg BID, geometric mean/%CV) was 2.32 and the “time until PK steady-state conditions were reached (mean Ctrough)” value ([7]; all dose groups) was 4 to 8 days. For the same molecule, the “multiple-dose PK parameters compared with postmenopausal women” value [8] was “Largely similar”, the “menstrual cyclicity and ovarian function” value [9] was “not altered” and the “participants with Hoogland score of 6 (normal ovulation) in treatment cycle” value [9] was 14 of 18 and 14/18. The “inhibition of AKR1C2” value [10] was “no inhibition”, the “changes in serum E2 (17β-estradiol) concentrations” value ([11]; 60 mg QD or BID 28 d) was “no concomitant changes; also recorded: no systematic changes” and the “changes in serum progesterone concentrations” value ([11]; 60 mg QD or BID 28 d) was “no concomitant changes; also recorded: no systematic changes”. The “serum testosterone, treatment cycle vs pretreatment cycle” value ([11]; 60 mg QD or BID 28 d) was “slightly decrease”, the “11-Deoxycorticosterone: X-fold change from baseline, mean” value [11, 14] was 0.88 and the “11-Deoxycorticosterone: X-fold change from baseline, median” value [11, 14] was 0.87. The “11-Deoxycortisol: X-fold change from baseline, mean” value [11, 14] was 0.85, the “11-Deoxycortisol: X-fold change from baseline, median” value [11, 14] was 0.79 and the “17alpha-Hydroxyprogesterone: X-fold change from baseline, mean” value [11, 14] was 0.88. For the same molecule, the “17alpha-Hydroxyprogesterone: X-fold change from baseline, median” value [11, 14] was 0.87, the “Aldosterone: X-fold change from baseline, mean” value [11, 14] was 1.05 and the “Aldosterone: X-fold change from baseline, median” value [11, 14] was 0.94. For the same molecule, the “Androstenedione: X-fold change from baseline, mean” value [11, 14] was 0.99, the “Androstenedione: X-fold change from baseline, median” value [11, 14] was 0.98 and the “Androsterone: X-fold change from baseline, mean” value [11, 14] was 2.95. For the same molecule, the “Androsterone: X-fold change from baseline, median” value [11, 14] was 2.42, the “Corticosterone: X-fold change from baseline, mean” value [11, 14] was 0.98 and the “Corticosterone: X-fold change from baseline, median” value [11, 14] was 0.95. For the same molecule, the “Cortisol: X-fold change from baseline, mean” value [11, 14] was 0.95, the “Cortisol: X-fold change from baseline, median” value [11, 14] was 0.92 and the “Cortisone: X-fold change from baseline, mean” value [11, 14] was 0.94. For the same molecule, the “Cortisone: X-fold change from baseline, median” value [11, 14] was 0.92, the “Dehydroepiandrosterone sulfate: X-fold change from baseline, mean” value [11, 14] was 1.11 and the “Dehydroepiandrosterone sulfate: X-fold change from baseline, median” value [11, 14] was 1.12. The “Dehydroepiandrosterone: X-fold change from baseline, mean” value [11, 14] was 0.83, the “Dehydroepiandrosterone: X-fold change from baseline, median” value [11, 14] was 0.78 and the “Dihydrotestosterone: X-fold change from baseline, mean” value [11, 14] was 1.52. For the same molecule, the “Dihydrotestosterone: X-fold change from baseline, median” value [11, 14] was 1.53, the “Estradiol: X-fold change from baseline, mean” value [11, 14] was 1.06 and the “Estradiol: X-fold change from baseline, median” value [11, 14] was 1.12. For the same molecule, the “Estrone: X-fold change from baseline, mean” value [11, 14] was 1.05, the “Estrone: X-fold change from baseline, median” value [11, 14] was 1.08 and the “Etiocholanolone: X-fold change from baseline, mean” value [11, 14] was 1.96. For the same molecule, the “Etiocholanolone: X-fold change from baseline, median” value [11, 14] was 1.70, the “Progesterone: X-fold change from baseline, mean” value [11, 14] was 0.84 and the “Progesterone: X-fold change from baseline, median” value [11, 14] was 0.90. The “Testosterone: X-fold change from baseline, mean” value [11, 14] was 0.86, the “Testosterone: X-fold change from baseline, median” value [11, 14] was 0.87 and the “11-Deoxycorticosterone: Treatment period AUC” value [11, 15] was 1.61 nmol/day. The “11-Deoxycortisol: Treatment period AUC” value [11, 15] was 4.84 nmol/day, the “17alpha-Hydroxyprogesterone: Treatment period AUC” value [11, 15] was 42.5 nmol/day and the “Aldosterone: Treatment period AUC” value [11, 15] was 3.17 nmol/day. The “Androstenedione: Treatment period AUC” value [11, 15] was 51.1 nmol/day, the “Androsterone: Treatment period AUC” value [11, 15] was 20.6 nmol/day and the “Corticosterone: Treatment period AUC” value [11, 15] was 90.6 nmol/day. The “Cortisol: Treatment period AUC” value [11, 15] was 4102 nmol/day, the “Cortisone: Treatment period AUC” value [11, 15] was 859 nmol/day and the “Dehydroepiandrosterone sulfate: Treatment period AUC” value [11, 15] was 69 510 nmol/d. For the same molecule, the “Dehydroepiandrosterone: Treatment period AUC” value [11, 15] was 130 nmol/day, the “Dihydrotestosterone: Treatment period AUC” value [11, 15] was 10.2 nmol/day and the “Estradiol: Treatment period AUC” value [11, 15] was 7.29 nmol/day. The “Estrone: Treatment period AUC” value [11, 15] was 4.02 nmol/day, the “Etiocholanolone: Treatment period AUC” value [11, 15] was 7.01 nmol/day and the “Progesterone: Treatment period AUC” value [11, 15] was 213 nmol/day. The “Testosterone: Treatment period AUC” value [11, 15] was 9.45 nmol/day, the “androsterone on-treatment value, maximum” value ([11]; serum, 60 mg QD or BID) was 6.36 nmol/L and the “11-Deoxycorticosterone: AUC difference (mixed linear model)” value [11, 16] was -0.308 nmol/day. For the same molecule, the “11-Deoxycortisol: AUC difference (mixed linear model)” value [11, 16] was -0.953 nmol/day, the “17alpha-Hydroxyprogesterone: AUC difference (mixed linear model)” value [11, 16] was -5.20 nmol/day and the “Aldosterone: AUC difference (mixed linear model)” value [11, 16] was 0.0041 nmol/day. For the same molecule, the “Androstenedione: AUC difference (mixed linear model)” value [11, 16] was -0.312 nmol/day, the “Androsterone: AUC difference (mixed linear model)” value [11, 16] was 13.5 nmol/day and the “Corticosterone: AUC difference (mixed linear model)” value [11, 16] was -17.7 nmol/day. For the same molecule, the “Cortisol: AUC difference (mixed linear model)” value [11, 16] was -407 nmol/day, the “Cortisone: AUC difference (mixed linear model)” value [11, 16] was -55.6 nmol/day and the “Dehydroepiandrosterone sulfate: AUC difference (mixed linear model)” value [11, 16] was 9524 nmol/day. For the same molecule, the “Dehydroepiandrosterone: AUC difference (mixed linear model)” value [11, 16] was -23.3 nmol/day, the “Dihydrotestosterone: AUC difference (mixed linear model)” value [11, 16] was 3.49 nmol/day and the “Estradiol: AUC difference (mixed linear model)” value [11, 16] was 0.343 nmol/day. For the same molecule, the “Estrone: AUC difference (mixed linear model)” value [11, 16] was 0.139 nmol/day, the “Etiocholanolone: AUC difference (mixed linear model)” value [11, 16] was 3.47 nmol/day and the “Progesterone: AUC difference (mixed linear model)” value [11, 16] was -50.6 nmol/day. The “Testosterone: AUC difference (mixed linear model)” value [11, 16] was -1.43 nmol/day, the “impact on prostaglandins investigated” value [12] was “no obvious impact” and the “finding that terminated development” value [13] was “hepatotoxicity”.
